CHT PAM – allosteric activators of human choline transporter CHT; CHT-expressing cells, membrane potential dye, choline EC20; hits give high values; LV-AA mutant CHT in HEK293 cells; Q9GZV3; 310,000 compounds, 0.49% hits; B-score at 10 µM;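 active = initial fluorescence not abnormally high and integrated response B-score, plate-corrected, over 3 SD above library mean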
ABCB6 inh MLPCN – inhibitors of human ABC transporter ABCB6; Q9NP58; K562-ABCB6 porphyrin accumulation, flow cytometry, 1 h; hits give low values; fluorescence ratio to DMSO, % at 10 µM; 360,000 compounds, 0.19% hits; AID 602162;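 active = fluorescence ratio to DMSO below 75%, the collection mean minus 3 SD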;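 also: signal is porphyrin accumulated inside mitochondria; lower ratio means ABCB6 inhibition with less porphyrin fluorescence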
TNAP inh hiacc – blocks human TNAP under high phosphate acceptor concentration | P05186 | purified TNAP, CDP-star luminescence, 1 M DEA | inhibition, % at 20 µM | 200,000 compounds, 0.03% hits | AID 1135;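 active = over 50% inhibition of tissue-nonspecific alkaline phosphatase at 20 µM in the single-dose screen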
Target sequence (P05186 whole entry, looked up): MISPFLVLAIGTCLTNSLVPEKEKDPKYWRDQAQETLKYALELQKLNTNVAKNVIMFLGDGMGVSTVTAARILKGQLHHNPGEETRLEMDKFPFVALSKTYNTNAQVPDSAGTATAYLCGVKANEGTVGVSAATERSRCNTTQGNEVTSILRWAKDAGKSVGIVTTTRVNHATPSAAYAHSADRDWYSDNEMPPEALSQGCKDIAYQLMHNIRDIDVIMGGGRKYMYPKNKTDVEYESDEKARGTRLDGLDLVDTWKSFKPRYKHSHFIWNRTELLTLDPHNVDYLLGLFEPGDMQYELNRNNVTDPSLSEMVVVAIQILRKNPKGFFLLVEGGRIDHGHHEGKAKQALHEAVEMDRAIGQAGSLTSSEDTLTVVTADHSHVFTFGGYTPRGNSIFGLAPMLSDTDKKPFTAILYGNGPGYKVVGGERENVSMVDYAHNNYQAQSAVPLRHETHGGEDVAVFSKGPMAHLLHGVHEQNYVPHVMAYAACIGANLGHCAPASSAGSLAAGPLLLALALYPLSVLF
TNAP act hiacc – TNAP (human) activation, high acceptor. activation factor at 20 µM. 200,000 tested, under 10 active. purified TNAP, CDP-star luminescence, 1 M DEA, 30 min; hits give high values; 0 = EDTA background, 1 = DMSO-only activity. AID 1136;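 active = activation factor at least 2 at 20 µM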
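Control set: EDTA negative control, DMSO positive control / Assay system: human TNAP / Quantity: TNAP 1/800 final / Evaluation: TNAP activation factor scaled between EDTA and DMSO control wells / Measured by: luminescent substrate turnover signal / Compound dosing: one dose, 20 µM / Times: 30 min enzyme reaction at room temperature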
TNAP inh no acc – blocks human TNAP activity with no phosphate acceptor present. P05186. purified TNAP, CDP-star luminescence, 30 min. inhibition, % at 20 µM. 200,000 compounds, 0.26% hits;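 active = tissue-nonspecific alkaline phosphatase inhibition above about 50% at 20 µM in the single-dose screen, limit read from the data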
CHT inh – human CHT choline transport inhibition; 310,000 compounds, 0.86% hits; Q9GZV3; AID 488975; CHT-expressing cells, membrane potential dye, choline response; hits give low values; B-score at 10 µM;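 active = B-score over 3 SD under the library average, and starting fluorescence ratio not unusually high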;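 also: choline stimulus applied at its EC90 after an EC20 pre-addition; B-score computed on integrated fluorescence ratio after choline addition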
CHT activ conf – human CHT activation, confirmatory screen | shares compounds with CHT PAM | CHT-expressing cells, membrane potential dye fluorescence (FDSS); % of choline EC20–EC90 response window; HEK293 expressing CHT LV-AA mutant; choline added at its EC20 | activation, % at 10 µM | 2,500 compounds, 91% hits | AID 504833;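 active = primary screen active, with duplicate mean activation above negative control mean plus 3 SD, cut at about 11% in these data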
HEK293 MP dye – counter-screen for CHT activators: effect in parental HEK293 cells; 2,500 compounds, 62% hits; ratio readout change at 10 µM, hits read low; shares compounds with CHT PAM; membrane potential dye fluorescence (FDSS); measured after EC20 choline addition;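 active = duplicate-averaged ratio beyond 3 SD from buffer wells, up or down, though filed actives are nearly all decreases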
Numbers stand for hits. This is a sample that favours compounds with a hit; in the whole collection about 1.4% have one here.

How did CCCCNc1c(-c2cccnc2)nc2nc(C)cc(C)n12 do in these assays?
ABCB6 inh MLPCN: inactive

Results for CCOc1ccc(NC(=O)C(CC(=O)O)Cc2ccc(C)cc2)cc1 (configuration not stated) ?
CHT PAM: inactive; ABCB6 inh MLPCN: inactive; CHT inh: inactive

What do the screens show for `CCc1ccccc1NC(=S)N(CCN1CCCCC1)Cc1ccco1`?
CHT PAM: inactive; ABCB6 inh MLPCN: inactive; TNAP inh hiacc: inactive; TNAP act hiacc: inactive; TNAP inh no acc: inactive; CHT inh: inactive

What do the screens show for `COc1ccc(-n2cccc2/C=C2\C(=N)N3N=C(c4ccco4)SC3=NC2=O)cc1`?
CHT PAM: inactive; ABCB6 inh MLPCN: inactive; TNAP inh hiacc: inactive; TNAP act hiacc: inactive; TNAP inh no acc: inactive; CHT inh: inactive

How did C=CCN(Cc1cn(C)nc1-c1cccc(Cl)c1)C1CCS(=O)(=O)C1 (configuration not stated) do in these assays?
CHT PAM: inactive; ABCB6 inh MLPCN: inactive; TNAP inh hiacc: inactive; TNAP act hiacc: inactive; TNAP inh no acc: inactive; CHT inh: inactive

Results for CC(=O)c1cnc(Nc2nc(C)c3ccccc3n2)nc1C ?
CHT PAM: inactive; TNAP inh hiacc: inactive; TNAP act hiacc: inactive; TNAP inh no acc: inactive; CHT inh: inactive; CHT activ conf: 44.4; HEK293 MP dye: -45.5

Results for Cc1ccc(C(=O)c2c3ccc(C(F)(F)F)cc3[n+]([O-])n2CCCC(N)=O)cc1 ?
CHT PAM: inactive; ABCB6 inh MLPCN: inactive; CHT inh: inactive

Results for Nc1nc(N2CCN(c3ccccn3)CC2)nc2ccccc12 ?
CHT PAM: inactive; ABCB6 inh MLPCN: inactive; CHT inh: inactive; CHT activ conf: 26; HEK293 MP dye: -42

What do the screens show for `Cc1cc(C)n2c(Br)c(CN3CCCC(C)C3)nc2n1` (configuration not stated)?
CHT PAM: 6.6; ABCB6 inh MLPCN: inactive; TNAP inh hiacc: inactive; TNAP act hiacc: inactive; TNAP inh no acc: inactive; CHT inh: inactive; CHT activ conf: 29; HEK293 MP dye: -51

How did O=c1c2ccccc2n(CC(O)CN2CCCCC2)c2ccccc12 (configuration not stated) do in these assays?
CHT PAM: 6.3; ABCB6 inh MLPCN: inactive; CHT inh: inactive; CHT activ conf: 44; HEK293 MP dye: -39

What do the screens show for `COc1ccccc1Cc1c(-c2ccc(C#N)cc2)nc2c3ccccc3ccn12`?
ABCB6 inh MLPCN: inactive

Results for CC(C)(C)c1ccc(C(=O)N2CCC(=O)N(C(COCc3ccccc3)Cc3ccccc3)CC2)cc1 (configuration not stated) ?
CHT PAM: inactive; ABCB6 inh MLPCN: inactive; TNAP inh hiacc: inactive; TNAP act hiacc: inactive; TNAP inh no acc: inactive; CHT inh: inactive; CHT activ conf: inactive; HEK293 MP dye: inactive

What do the screens show for `CCOc1ccc(Cc2c(Cl)nc(SC)nc2N(C)C)cc1`?
CHT PAM: 6.4; ABCB6 inh MLPCN: inactive; TNAP inh hiacc: inactive; TNAP act hiacc: inactive; TNAP inh no acc: inactive; CHT inh: inactive; CHT activ conf: 28; HEK293 MP dye: inactive

How did Cc1ccccc1C1c2[nH]c3ccccc3c2CCN1Cc1cccn1-c1ncccn1 (configuration not stated) do in these assays?
CHT PAM: 6.3; ABCB6 inh MLPCN: inactive; CHT inh: inactive; CHT activ conf: 27; HEK293 MP dye: inactive

What do the screens show for `O=C(Nc1ccc2nc(SCc3ccc(Cl)cc3)sc2c1)c1ccccc1C(=O)N1CCOCC1`?
CHT PAM: inactive; ABCB6 inh MLPCN: inactive; TNAP inh hiacc: inactive; TNAP act hiacc: inactive; TNAP inh no acc: inactive; CHT inh: inactive; CHT activ conf: 46.3; HEK293 MP dye: inactive

Results for COc1ccc(C(c2nnnn2CC2CCCO2)N2CCC(C(N)=O)CC2)cc1 (configuration not stated) ?
CHT PAM: inactive; ABCB6 inh MLPCN: inactive; TNAP inh hiacc: inactive; TNAP act hiacc: inactive; TNAP inh no acc: inactive; CHT inh: inactive; CHT activ conf: inactive; HEK293 MP dye: inactive

What do the screens show for `Cc1cc(C)n2[nH]c(=O)c(N=Nc3ccc(S(N)(=O)=O)cc3)c2n1`?
CHT PAM: 9.18; ABCB6 inh MLPCN: inactive; TNAP inh hiacc: inactive; TNAP act hiacc: inactive; TNAP inh no acc: 91.2; CHT inh: inactive; CHT activ conf: 70.4; HEK293 MP dye: -80.6

How did CCOC(=O)c1ccc(NC(=O)CCC(=O)OC)cc1 do in these assays?
CHT PAM: inactive; ABCB6 inh MLPCN: inactive; TNAP inh hiacc: inactive; TNAP act hiacc: inactive; TNAP inh no acc: inactive; CHT inh: inactive

What do the screens show for `COc1ccc(C2=NCCc3cc(OC)c(OC)cc32)cc1`?
CHT PAM: 7.49; ABCB6 inh MLPCN: inactive; TNAP inh hiacc: inactive; TNAP act hiacc: inactive; TNAP inh no acc: inactive; CHT inh: inactive; CHT activ conf: 26.9; HEK293 MP dye: -92.4

How did O=C(NCCN1CCOCC1)c1ccc(NC(=O)c2ccc(Br)o2)cc1 do in these assays?
ABCB6 inh MLPCN: inactive

How did COc1cc2c(cc1OC)C(SC)=NC(C)(C)C2 do in these assays?
CHT PAM: inactive; ABCB6 inh MLPCN: inactive; TNAP inh hiacc: inactive; TNAP act hiacc: inactive; TNAP inh no acc: inactive; CHT inh: inactive; CHT activ conf: 53.2; HEK293 MP dye: -43.5

What do the screens show for `CCSc1ccc2cc(OC)ccc2[n+]1CC`?
CHT PAM: 6.26; ABCB6 inh MLPCN: inactive; TNAP inh hiacc: inactive; TNAP act hiacc: inactive; TNAP inh no acc: inactive; CHT inh: inactive; CHT activ conf: 40.0; HEK293 MP dye: -54.3

How did CCN(CC)S(=O)(=O)c1cc(C(=O)OCC(=O)Nc2cccc(S(=O)(=O)N(C)C)c2)ccc1F do in these assays?
CHT PAM: 15; ABCB6 inh MLPCN: inactive; TNAP inh hiacc: inactive; TNAP act hiacc: inactive; TNAP inh no acc: inactive; CHT inh: inactive; CHT activ conf: 22; HEK293 MP dye: inactive

Results for CCOC(=O)c1[nH]c(C)c(C(=O)O)c1C ?
TNAP inh hiacc: inactive; TNAP act hiacc: inactive; TNAP inh no acc: inactive

What do the screens show for `Oc1ccccc1-c1nnc2n1CCCCC2`?
CHT PAM: inactive; ABCB6 inh MLPCN: inactive; CHT inh: inactive

Screens: PubChem BioAssay, several laboratories
